Our source for the Ratio and IC50 values is ChEMBL document CHEMBL1135530, “Selective alpha4beta7 integrin antagonists and their potential as antiinflammatory agents” (J Med Chem, 2002).

Peptide text beside a SMILES is read from it.

The nature of assay [1]: Selectivity is the ratio of inhibitory concentrations at alpha4-beta1 integrin to alpha4-beta7 integrin.
Assay [2] has as its target T1, Integrin alpha-4/beta-7 (Homo sapiens, UniProt P13612+P26010).
T1 sequence (P13612 whole entry): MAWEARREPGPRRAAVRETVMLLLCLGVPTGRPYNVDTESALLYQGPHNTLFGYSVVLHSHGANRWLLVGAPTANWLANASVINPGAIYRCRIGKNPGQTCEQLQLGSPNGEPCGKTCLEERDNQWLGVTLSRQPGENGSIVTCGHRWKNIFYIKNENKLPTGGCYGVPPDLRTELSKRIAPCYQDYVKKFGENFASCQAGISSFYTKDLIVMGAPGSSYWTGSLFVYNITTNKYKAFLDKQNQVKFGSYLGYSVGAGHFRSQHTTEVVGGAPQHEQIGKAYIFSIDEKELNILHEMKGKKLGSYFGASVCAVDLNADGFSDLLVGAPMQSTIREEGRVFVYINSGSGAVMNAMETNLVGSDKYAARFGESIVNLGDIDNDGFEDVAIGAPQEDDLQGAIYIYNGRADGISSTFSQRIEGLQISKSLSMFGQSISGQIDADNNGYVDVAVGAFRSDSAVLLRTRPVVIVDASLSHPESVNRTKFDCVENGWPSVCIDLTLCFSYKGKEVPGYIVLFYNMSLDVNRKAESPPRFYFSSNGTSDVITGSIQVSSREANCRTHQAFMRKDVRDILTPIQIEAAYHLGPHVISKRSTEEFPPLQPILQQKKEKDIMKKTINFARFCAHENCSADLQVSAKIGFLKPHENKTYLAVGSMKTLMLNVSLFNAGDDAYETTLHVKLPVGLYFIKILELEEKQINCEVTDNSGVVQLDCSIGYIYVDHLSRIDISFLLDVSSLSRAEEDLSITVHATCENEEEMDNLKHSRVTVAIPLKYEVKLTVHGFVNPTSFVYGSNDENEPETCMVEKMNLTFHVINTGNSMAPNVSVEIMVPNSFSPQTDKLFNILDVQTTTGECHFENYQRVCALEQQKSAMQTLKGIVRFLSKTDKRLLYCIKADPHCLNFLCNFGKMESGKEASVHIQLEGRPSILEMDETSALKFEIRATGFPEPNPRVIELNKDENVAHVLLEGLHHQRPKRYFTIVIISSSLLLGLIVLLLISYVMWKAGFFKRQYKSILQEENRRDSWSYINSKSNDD
T1 sequence (P26010 whole entry): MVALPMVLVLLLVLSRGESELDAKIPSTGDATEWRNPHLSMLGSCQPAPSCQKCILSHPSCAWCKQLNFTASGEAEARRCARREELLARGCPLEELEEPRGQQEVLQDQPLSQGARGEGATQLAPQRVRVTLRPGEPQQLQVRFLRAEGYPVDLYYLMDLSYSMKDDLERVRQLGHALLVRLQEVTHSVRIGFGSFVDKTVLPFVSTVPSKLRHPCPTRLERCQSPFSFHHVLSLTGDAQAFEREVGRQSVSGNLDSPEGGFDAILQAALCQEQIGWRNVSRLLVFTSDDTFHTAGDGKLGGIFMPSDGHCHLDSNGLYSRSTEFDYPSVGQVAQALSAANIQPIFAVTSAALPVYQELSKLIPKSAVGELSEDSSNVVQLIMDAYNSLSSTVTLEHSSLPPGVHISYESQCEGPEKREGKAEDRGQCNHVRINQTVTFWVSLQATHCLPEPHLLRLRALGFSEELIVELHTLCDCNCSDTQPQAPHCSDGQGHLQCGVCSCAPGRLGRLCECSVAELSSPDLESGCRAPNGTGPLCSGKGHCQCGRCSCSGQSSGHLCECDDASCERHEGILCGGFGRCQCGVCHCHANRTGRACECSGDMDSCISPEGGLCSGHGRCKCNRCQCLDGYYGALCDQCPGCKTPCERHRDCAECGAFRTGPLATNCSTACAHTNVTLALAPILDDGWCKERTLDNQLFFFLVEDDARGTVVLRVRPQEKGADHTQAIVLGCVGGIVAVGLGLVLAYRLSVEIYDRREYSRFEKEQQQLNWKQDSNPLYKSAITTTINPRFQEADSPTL
Description: Ability to block the alpha4-beta7 integrin-MAdCAM-1 binding interaction using a protein ELISA format. The assay is classed as protein-complex assay. In short, it runs like this:
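Plates coated overnight at 4 °C with anti-human α4 antibody 9F10 (2 µg/mL), blocked in Tris pH 7.5 buffer with 1 mM MnCl2, Tween-20 and 0.5% BSA, then loaded with α4β7 purified from transfected JY cells (2 µg/mL). Compounds (1 nM–200 µM final, triplicate) plus MAdCAM-1-Ig-HRP (1 µg/mL), 2 h room temperature. TMB read at 450 nm; IC50 at half-maximal absorbance.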
Background: An ELISA detects its analyte on a solid surface through an enzyme-linked reagent.

Assay [3] has as its target Integrin alpha-4/beta-1 (Homo sapiens, UniProt P05556+P13612). Description: Inhibitory concentration affording 50% inhibition of alpha4-beta1 integrin binding to VCAM-1, using ELISA assay. It counts as protein-complex assay. A digest of the protocol:
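α4β1 extracted from Ramos cell membranes (lectin chromatography, gel filtration in 1% octylglucoside), with 1 mM MnCl2 throughout. Wells coated with 4 µg/mL recombinant soluble human VCAM-1 (5 N-terminal Ig domains, from CHO cells) and blocked with 1% BSA. Inhibitor and receptor 2 h at 37 °C in Tris pH 7.4. Bound receptor detected with anti-β1 mAb 2D4.6, then HRP anti-mouse and TMB at 450 nm. IC50 at half-maximal absorbance.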

Integrin alpha-4/beta-1, sequence (P05556 whole entry, one chain of several, the tested form may be a part): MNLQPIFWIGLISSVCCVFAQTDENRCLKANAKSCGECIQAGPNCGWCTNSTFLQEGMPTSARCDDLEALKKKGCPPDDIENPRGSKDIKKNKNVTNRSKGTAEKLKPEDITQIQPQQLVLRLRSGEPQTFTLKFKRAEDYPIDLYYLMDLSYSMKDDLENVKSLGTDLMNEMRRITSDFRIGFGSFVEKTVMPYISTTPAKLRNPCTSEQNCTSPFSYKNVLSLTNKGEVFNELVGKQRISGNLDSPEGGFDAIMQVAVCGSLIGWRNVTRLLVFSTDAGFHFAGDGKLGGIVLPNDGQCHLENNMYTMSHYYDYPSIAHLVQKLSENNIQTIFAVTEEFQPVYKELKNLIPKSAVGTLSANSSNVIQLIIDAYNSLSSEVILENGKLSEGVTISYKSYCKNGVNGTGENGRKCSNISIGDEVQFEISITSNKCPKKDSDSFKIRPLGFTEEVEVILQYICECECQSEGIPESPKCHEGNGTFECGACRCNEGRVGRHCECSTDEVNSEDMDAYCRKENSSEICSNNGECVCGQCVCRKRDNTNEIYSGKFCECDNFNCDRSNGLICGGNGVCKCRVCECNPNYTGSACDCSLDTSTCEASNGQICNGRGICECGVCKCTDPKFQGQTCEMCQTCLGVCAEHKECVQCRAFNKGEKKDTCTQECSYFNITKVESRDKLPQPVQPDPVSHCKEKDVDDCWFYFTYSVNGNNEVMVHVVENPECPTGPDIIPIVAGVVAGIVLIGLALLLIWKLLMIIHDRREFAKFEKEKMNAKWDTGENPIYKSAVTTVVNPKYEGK

In the case of `CC(C)C[C@H]1NC(=O)[C@H]([C@@H](C)O)NC(=O)[C@@H](CC(=O)O)NC(=O)[C@H](CO)NC(=O)[C@@H](CCCN=C(N)N)NC(=O)[C@H](N)CSSC[C@H](C(=O)O)NC1=O`, the Ratio in assay [1] is 3.1.

As to `CC[C@H](C)[C@H]1NC(=O)[C@H]([C@@H](C)O)NC(=O)[C@@H](CC(=O)O)NC(=O)[C@H](CO)NC(=O)[C@@H](CCCN=C(N)N)NC(=O)[C@H](N)CSSC[C@H](C(N)=O)NC1=O`, the Ratio in assay [1] was found to be 14.

With `CC(C)C[C@H]1NC(=O)[C@H]([C@@H](C)O)NC(=O)[C@@H](CC(=O)O)NC(=O)[C@H](CO)NC(=O)[C@@H](Cc2ccccc2)NC(=O)[C@H](N)CSSC[C@H](C(N)=O)NC1=O`, in assay [1], the Ratio was 0.09. On the same count and under the same terms, next, `CC(C)C[C@@H]1NC(=O)[C@@H](CCCN=C(N)N)NC(=O)[C@H](N)CSSC[C@H](C(N)=O)NC(=O)[C@@H](CC(C)C)NC(=O)[C@H]([C@@H](C)O)NC(=O)[C@@H](CC(=O)O)NC1=O`: 0.42; `C[C@@H](O)[C@@H]1NC(=O)[C@@H](CC(=O)O)NC(=O)[C@H](CO)NC(=O)[C@@H](CCCN=C(N)N)NC(=O)[C@H](N)CSSC[C@H](C(N)=O)NC(=O)[C@H]2CCCN2C1=O`: 0.9; `CC(C)C[C@H]1NC(=O)[C@H](C(C)C)NC(=O)[C@@H](CC(=O)O)NC(=O)[C@H](CO)NC(=O)[C@@H](CCCN=C(N)N)NC(=O)[C@H](N)CSSC[C@H](C(N)=O)NC1=O`: 15.5. Still for that read-out and setting: next, `CC(C)C[C@H]1NC(=O)[C@H]([C@@H](C)O)NC(=O)[C@@H](CC(N)=O)NC(=O)[C@H](CO)NC(=O)[C@@H](CCCN=C(N)N)NC(=O)[C@H](N)CSSC[C@H](C(N)=O)NC1=O`: 0.5; `CC[C@H](C)[C@@H]1NC(=O)[C@@H](CCCN=C(N)N)NC(=O)[C@H](N)CSSC[C@H](C(N)=O)NC(=O)[C@@H](CC(C)C)NC(=O)[C@H]([C@@H](C)O)NC(=O)[C@@H](CC(=O)O)NC1=O`: 0.06; `C[C@@H](O)[C@@H]1NC(=O)[C@@H](CC(=O)O)NC(=O)[C@H](CO)NC(=O)[C@@H](CCCN=C(N)N)NC(=O)[C@H](N)CSSC[C@H](C(N)=O)NC(=O)CNC1=O`: > 9. Still for that read-out and setting: next, `CC(C)[C@H]1NC(=O)[C@H]([C@@H](C)O)NC(=O)[C@@H](CC(=O)O)NC(=O)[C@H](CO)NC(=O)[C@@H](CCCN=C(N)N)NC(=O)[C@H](N)CSSC[C@H](C(N)=O)NC1=O`: 13.1; `CC(C)C[C@H]1NC(=O)[C@H]([C@@H](C)O)NC(=O)[C@@H](CC(=O)O)NC(=O)[C@H](CO)NC(=O)[C@@H](Cc2ccc(O)cc2)NC(=O)[C@H](N)CSSC[C@H](C(N)=O)NC1=O`: 0.07. Turning to `CC(C)C[C@H]1NC(=O)[C@H]([C@@H](C)O)NC(=O)[C@@H](CC(=O)O)NC(=O)[C@H](CO)NC(=O)[C@@H](CCCN=C(N)N)NC(=O)[C@H](N)CSSC[C@H](C(N)=O)NC1=O`, the Ratio in assay [1] worked out at 35. On the same count and under the same terms, next, `CC(C)C[C@H]1NC(=O)[C@H]([C@@H](C)O)NC(=O)[C@@H](CC(N)=O)NC(=O)[C@H](CO)NC(=O)[C@@H](CCCN=C(N)N)NC(=O)[C@H](N)CSSC[C@H](C(=O)O)NC1=O`: 0.06.

For `CC(C)C[C@H]1NC(=O)[C@H]([C@@H](C)O)NC(=O)[C@@H](CC(=O)O)NC(=O)[C@H](CO)NC(=O)[C@@H](CCCCN)NC(=O)[C@H](N)CSSC[C@H](C(N)=O)NC1=O`, the Ratio in assay [1] came to 6.

On to `CC(C)C[C@H]1NC(=O)[C@H]([C@@H](C)O)NC(=O)[C@@H](CC(=O)O)NC(=O)[C@H](CO)NC(=O)[C@@H](Cc2c[nH]c3ccccc23)NC(=O)[C@H](N)CSSC[C@H](C(N)=O)NC1=O`, for which, in assay [1], the Ratio came to 0.37. For the compound `CC(C)C[C@H]1NC(=O)[C@@H]([C@@H](C)O)NC(=O)[C@@H](CC(=O)O)NC(=O)[C@H](CO)NC(=O)[C@@H](CCCN=C(N)N)NC(=O)[C@H](N)CSSC[C@H](C(N)=O)NC1=O`, the IC50 in assay [2] was 7900 nM; in assay [3] it was 20000 nM. Moreover, the Ratio in assay [1] stood at 2.5. Regarding `CC(C)C[C@H]1NC(=O)[C@H]([C@@H](C)O)NC(=O)[C@@H](CC(=O)O)NC(=O)[C@H]([C@@H](C)O)NC(=O)[C@@H](CCCN=C(N)N)NC(=O)[C@H](N)CSSC[C@H](C(N)=O)NC1=O`, in assay [1], the Ratio is 3.5. Still for that read-out and setting: next, `CC(C)C[C@H]1NC(=O)[C@H](CO)NC(=O)[C@@H](CC(=O)O)NC(=O)[C@H](CO)NC(=O)[C@@H](CCCN=C(N)N)NC(=O)[C@H](N)CSSC[C@H](C(N)=O)NC1=O`: 48; `CC(C)C[C@H]1NC(=O)[C@H]([C@@H](C)O)NC(=O)[C@@H](CC(=O)O)NC(=O)[C@H](CO)NC(=O)[C@@H](Cc2c[nH]cn2)NC(=O)[C@H](N)CSSC[C@H](C(N)=O)NC1=O`: 2.8. With `CC(C)C[C@H]1NC(=O)[C@H]([C@H](C)O)NC(=O)[C@@H](CC(=O)O)NC(=O)[C@@H](CO)NC(=O)[C@@H](CCCN=C(N)N)NC(=O)[C@H](N)CSSC[C@H](C(N)=O)NC1=O`, the figures for the IC50 in assay [2] and in assay [3] were 43000 nM and > 100000 nM, respectively. For the same compound, the Ratio in assay [1] was > 2.3. Consider `CC(C)C[C@H]1NC(=O)[C@H]([C@@H](C)O)NC(=O)[C@@H](CCC(=O)O)NC(=O)[C@H](CO)NC(=O)[C@@H](CCCN=C(N)N)NC(=O)[C@H](N)CSSC[C@H](C(N)=O)NC1=O`, for which the Ratio in assay [1] was determined as 0.1. As to `CC(C)C[C@@H]1NC(=O)[C@H]([C@@H](C)O)NC(=O)[C@H](CC(=O)O)NC(=O)[C@H](CO)NC(=O)[C@H](Cc2cnc[nH]2)NC(=O)[C@@H](N)CSSC[C@@H](C(N)=O)NC1=O`, the IC50 was found to be 390 nM in assay [2] and 1100 nM in assay [3].

Turning to `CSCC[C@@H]1NC(=O)[C@@H](CCCN=C(N)N)NC(=O)[C@H](N)CSSC[C@H](C(N)=O)NC(=O)[C@@H](CC(C)C)NC(=O)[C@H]([C@@H](C)O)NC(=O)[C@@H](CC(=O)O)NC1=O`, the Ratio in assay [1] worked out at 1.5.

For the compound `CC(C)C[C@@H]1NC(=O)[C@H]([C@@H](C)O)NC(=O)[C@H](CC(=O)O)NC(=O)[C@H](CO)NC(=O)[C@H](C)NC(=O)[C@@H](N)CSSC[C@@H](C(N)=O)NC1=O` (HELM PEPTIDE1{C.A.S.D.T.L.C.[am]}$PEPTIDE1,PEPTIDE1,1:R3-7:R3$$$V2.0), the IC50 in assay [2] worked out at 1100 nM; in assay [3], 2800 nM.

`CC(C)C[C@@H]1NC(=O)[C@H]([C@@H](C)O)NC(=O)[C@H](CC(=O)O)NC(=O)[C@H](CO)NC(=O)[C@H](CCCNC(=N)N)NC(=O)[C@@H](N)CSSC[C@@H](C(N)=O)NC1=O`: the IC50 in assay [2] came out at 120 nM; in assay [3], 4200 nM.

By IC50 is commonly meant the midpoint of a concentration-inhibition curve. Low values mean inhibition by little substance, high ones a need for much substance.
